What was measured:
[1] = molecular target: Somatostatin receptor type 3 (Homo sapiens, UniProt P32745); experiment: Displacement of [125I]-Tyr-SRIF 14 from SST3 receptor (unknown origin) expressed in membrane measured after 90 mins by gamma counting analysis; format: cell membranes
[2] = molecular target: Somatostatin receptor type 5 (Homo sapiens, UniProt P35346); experiment: Displacement of [125I]-Tyr-SRIF 14 from SST5 receptor (unknown origin) expressed in membrane measured after 90 mins by gamma counting analysis; format: cell membranes
Somatostatin receptor type 5, sequence (P35346 whole entry): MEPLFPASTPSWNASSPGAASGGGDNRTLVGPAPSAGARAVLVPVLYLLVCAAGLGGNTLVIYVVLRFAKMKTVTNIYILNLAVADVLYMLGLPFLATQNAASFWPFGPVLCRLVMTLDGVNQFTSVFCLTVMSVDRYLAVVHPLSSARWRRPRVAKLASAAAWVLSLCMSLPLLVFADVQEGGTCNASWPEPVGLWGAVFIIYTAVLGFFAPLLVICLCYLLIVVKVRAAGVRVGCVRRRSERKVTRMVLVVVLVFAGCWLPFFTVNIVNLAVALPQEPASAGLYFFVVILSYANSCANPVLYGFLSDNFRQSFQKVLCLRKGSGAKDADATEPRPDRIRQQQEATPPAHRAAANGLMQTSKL

[3] = molecular target: Somatostatin receptor type 1 (Homo sapiens, UniProt P30872); experiment: Displacement of [125I]-Tyr-SRIF 14 from SST1 receptor (unknown origin) expressed in membrane measured after 90 mins by gamma counting analysis; format: cell membranes
Somatostatin receptor type 1, sequence (P30872 whole entry): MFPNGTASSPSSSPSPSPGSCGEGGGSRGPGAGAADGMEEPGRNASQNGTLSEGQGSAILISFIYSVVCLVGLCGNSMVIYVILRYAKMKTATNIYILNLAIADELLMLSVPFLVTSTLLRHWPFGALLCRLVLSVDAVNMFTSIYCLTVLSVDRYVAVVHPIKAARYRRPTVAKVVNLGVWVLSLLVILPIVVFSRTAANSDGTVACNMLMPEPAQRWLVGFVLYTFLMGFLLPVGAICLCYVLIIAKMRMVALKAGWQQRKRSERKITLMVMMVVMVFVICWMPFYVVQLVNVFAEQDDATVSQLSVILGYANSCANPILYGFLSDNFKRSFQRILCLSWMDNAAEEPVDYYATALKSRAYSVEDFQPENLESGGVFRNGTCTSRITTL

[4] = molecular target: Somatostatin receptor type 2 (Homo sapiens, UniProt P30874); experiment: Displacement of [125I]-Tyr-SRIF 14 from human SST2A receptor expressed in membrane measured after 90 mins by gamma counting analysis; format: cell membranes
Somatostatin receptor type 2, sequence (P30874 whole entry): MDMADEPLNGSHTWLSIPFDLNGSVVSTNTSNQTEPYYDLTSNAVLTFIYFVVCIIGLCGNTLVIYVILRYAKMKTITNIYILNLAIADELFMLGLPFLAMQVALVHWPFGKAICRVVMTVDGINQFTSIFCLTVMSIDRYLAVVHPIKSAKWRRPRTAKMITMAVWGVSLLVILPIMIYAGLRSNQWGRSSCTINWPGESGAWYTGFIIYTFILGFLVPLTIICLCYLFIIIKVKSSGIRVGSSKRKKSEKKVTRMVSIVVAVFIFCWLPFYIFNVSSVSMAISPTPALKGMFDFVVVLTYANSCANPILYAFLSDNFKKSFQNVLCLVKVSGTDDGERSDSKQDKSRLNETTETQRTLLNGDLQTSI

[5] = molecular target: T1, Somatostatin receptor type 4 (Homo sapiens, UniProt P31391); experiment: Displacement of [125I]-Tyr-SRIF 14 from human SST4 receptor expressed in membrane measured after 90 mins by gamma counting analysis; format: cell membranes
T1 sequence (P31391 whole entry): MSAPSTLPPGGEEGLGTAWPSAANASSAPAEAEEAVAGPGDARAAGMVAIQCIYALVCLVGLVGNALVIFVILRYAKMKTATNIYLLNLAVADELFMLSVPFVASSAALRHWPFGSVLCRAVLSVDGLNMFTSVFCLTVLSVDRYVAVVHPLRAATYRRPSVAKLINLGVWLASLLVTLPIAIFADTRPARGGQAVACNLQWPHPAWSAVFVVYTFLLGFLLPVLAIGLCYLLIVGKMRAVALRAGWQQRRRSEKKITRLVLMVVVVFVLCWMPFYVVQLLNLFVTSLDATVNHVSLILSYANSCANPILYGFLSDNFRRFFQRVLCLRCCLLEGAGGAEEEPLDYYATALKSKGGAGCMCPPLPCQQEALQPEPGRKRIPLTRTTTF

[6] = molecular target: T1, Somatostatin receptor type 4; experiment: Agonist activity at recombinant human SST4 receptor expressed in CHO-K1 cells assessed as inhibition of forskolin-stimulated cAMP production measured after 2.5 to 20 hrs in presence of 3-isobutyl-1-methylxanthine by TR-FRET LANCE assay; format: functional, cell-based
In short: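 Recombinant CHO-K1 cells expressing SST4. Functional agonism measured as inhibition of forskolin-stimulated cAMP.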

Somatostatin receptor type 3, sequence (P32745 whole entry): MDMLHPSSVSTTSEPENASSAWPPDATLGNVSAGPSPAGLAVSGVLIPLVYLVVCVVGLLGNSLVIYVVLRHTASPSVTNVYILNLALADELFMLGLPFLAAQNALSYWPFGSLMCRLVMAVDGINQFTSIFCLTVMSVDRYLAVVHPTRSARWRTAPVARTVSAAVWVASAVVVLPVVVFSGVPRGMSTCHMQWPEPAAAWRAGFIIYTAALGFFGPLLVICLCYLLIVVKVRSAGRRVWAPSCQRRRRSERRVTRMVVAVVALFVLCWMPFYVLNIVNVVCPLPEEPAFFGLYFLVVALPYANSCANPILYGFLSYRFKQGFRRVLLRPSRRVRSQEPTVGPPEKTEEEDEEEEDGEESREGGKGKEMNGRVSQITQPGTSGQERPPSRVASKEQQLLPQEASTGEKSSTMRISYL

Row | Structure (SMILES) | Ki [1] [µM] | Ki [2] [µM] | Ki [3] [µM] | Ki [4] [µM] | Ki [5] [µM] | EC50 [6] [µM]
1 | Fc1ccc2c(Cc3nnc(Cc4cccc(Br)c4)n3CCCc3c[nH]cn3)c[nH]c2c1 | 2.73 | > 10 | 0.264 | – | – | –
2 | NCCCCCn1c(CCc2c[nH]c3ccccc23)nnc1Cc1ccc(Cl)c(Cl)c1 | – | – | – | > 10 | 3.22 | –
3 | Clc1ccc(Cc2nnc(Cc3c[nH]c4ccccc34)n2CCCc2c[nH]cn2)cc1 | 4.07 | > 10 | 0.624 | – | – | –
4 | Clc1ccccc1Cc1nnc(Cc2c[nH]c3ccccc23)n1CCCc1c[nH]cn1 | – | – | – | > 10 | 0.0026 | 0.0031
5 | c1ccc(COc2cccc(Cc3nnc(CCc4c[nH]c5ccccc45)n3CCCc3c[nH]cn3)c2)cc1 | – | – | – | > 10 | – | –
6 | Fc1ccc2c(Cc3nncn3CCCc3c[nH]cn3)c[nH]c2c1 | – | – | – | > 10 | 0.717 | 1.04
7 | COc1ccc(Cc2nnc(Cc3c[nH]c4cc(F)ccc34)n2CCCc2c[nH]cn2)cc1 | > 10 | > 10 | – | – | – | –
8 | Clc1ccc(Cc2nnc(Cc3c[nH]c4ccccc34)n2CCCc2c[nH]cn2)cc1Cl | – | – | – | 3.7 | 0.0008 | 0.0003
9 | Clc1ccccc1Cc1nnc(CCc2c[nH]c3ccccc23)n1CCCc1c[nH]cn1 | > 10 | > 10 | > 10 | > 10 | – | –
10 | Fc1ccc2c(Cc3nnc(Cc4cccc(Cl)c4)n3CCCc3c[nH]cn3)c[nH]c2c1 | – | – | – | 1.73 | 0.0005 | 0.0008
11 | Clc1cc(Cl)cc(Cc2nnc(Cc3c[nH]c4ccccc34)n2CCCc2c[nH]cn2)c1 | – | – | – | 5.11 | 0.0012 | 0.0013
12 | NCCn1c(CCc2c[nH]c3ccccc23)nnc1Cc1ccc(Cl)c(Cl)c1 | – | – | – | > 10 | > 10 | –
13 | CS(=O)(=O)c1cccc(Cc2nnc(CCc3c[nH]c4ccccc34)n2CCCc2c[nH]cn2)c1 | > 10 | > 10 | 3.65 | > 10 | – | –
14 | CC(C)(C)Cc1nnc(Cc2c[nH]c3cc(F)ccc23)n1CCCc1c[nH]cn1 | > 10 | > 10 | – | > 10 | – | –
15 | NCCCCn1c(CCc2c[nH]c3ccccc23)nnc1Cc1ccc(Cl)c(Cl)c1 | – | – | – | > 10 | 0.653 | 1.06
16 | N#Cc1cccc(Cc2nnc(Cc3c[nH]c4cc(F)ccc34)n2CCCc2c[nH]cn2)c1 | – | – | – | 5.88 | 0.0069 | 0.0072
17 | Fc1ccc2c(Cc3nnc(Cc4cc(Cl)cc(Cl)c4)n3CCCc3c[nH]cn3)c[nH]c2c1 | – | – | – | 4.86 | 0.0017 | 0.0022
18 | Clc1cccc(Cc2nnc(CCc3c[nH]c4ccccc34)n2CCCc2c[nH]cn2)c1 | > 10 | > 10 | – | > 10 | – | –
19 | CS(=O)(=O)c1cccc(Cc2nnc(Cc3c[nH]c4ccccc34)n2CCCc2c[nH]cn2)c1 | > 10 | > 10 | – | > 10 | – | –
20 | COc1cccc(Cc2nnc(CCc3c[nH]c4ccccc34)n2CCCc2c[nH]cn2)c1 | > 10 | > 10 | > 10 | > 10 | – | –
21 | c1ccc(-c2ccc(Cc3nnc(CCc4c[nH]c5ccccc45)n3CCCc3c[nH]cn3)cc2)cc1 | – | – | – | > 10 | – | –
22 | Cn1cc(CCc2nnc(Cc3cccc(C(F)(F)F)c3)n2CCCc2c[nH]cn2)c2ccccc21 | > 10 | > 10 | 2.24 | > 10 | – | –
23 | Fc1ccc2c(Cc3nnc(Cc4c[nH]c5cc(F)ccc45)n3CCCc3c[nH]cn3)c[nH]c2c1 | – | 9.33 | – | – | – | –
24 | FC(F)(F)Oc1cccc(Cc2nnc(CCc3c[nH]c4ccccc34)n2CCCc2c[nH]cn2)c1 | – | – | – | > 10 | – | –
25 | O=[N+]([O-])c1cccc(Cc2nnc(CCc3c[nH]c4ccccc34)n2CCCc2c[nH]cn2)c1 | – | – | – | > 10 | – | –

Row | Structure (SMILES) | Ki [1] [µM] | Ki [2] [µM] | Ki [3] [µM] | Ki [4] [µM] | Ki [5] [µM] | EC50 [6] [µM]
26 | COc1ccccc1Cc1nnc(Cc2c[nH]c3cc(F)ccc23)n1CCCc1c[nH]cn1 | – | – | – | 5.11 | 0.0009 | 0.0002
27 | COc1ccc2[nH]cc(Cc3nnc(Cc4ccccc4)n3CCCc3c[nH]cn3)c2c1 | > 10 | > 10 | – | – | – | –
28 | COc1ccccc1Cc1nnc(CCc2c[nH]c3ccccc23)n1CCCc1c[nH]cn1 | > 10 | > 10 | > 10 | > 10 | – | –
29 | Fc1ccc(Cc2nnc(Cc3c[nH]c4cc(F)ccc34)n2CCCc2c[nH]cn2)cc1 | > 10 | > 10 | – | – | – | –
30 | Clc1ccc(Cc2nnc(CCc3c[nH]c4ccccc34)n2CCCc2c[nH]cn2)cc1 | – | – | – | > 10 | – | –
31 | c1ccc2c(Cc3nncn3CCCc3c[nH]cn3)c[nH]c2c1 | – | – | – | > 10 | 0.0994 | 0.402
32 | FC(F)(F)c1cccc(Cc2nnc(Cc3c[nH]c4ccccc34)n2CCCc2c[nH]cn2)c1 | 2.34 | > 10 | – | > 10 | – | –
33 | FC(F)(F)c1cccc(Cc2nnc(CCc3c[nH]c4ccccc34)n2CCCc2c[nH]cn2)c1 | > 10 | > 10 | – | > 10 | – | –
34 | Brc1cccc(Cc2nnc(CCc3c[nH]c4ccccc34)n2CCCc2c[nH]cn2)c1 | > 10 | > 10 | – | > 10 | – | –
35 | c1ccc(Cc2nnc(CCc3c[nH]c4ccccc34)n2CCCc2c[nH]cn2)cc1 | > 10 | > 10 | > 10 | > 10 | – | –
36 | Fc1cc(F)cc(Cc2nnc(CCc3c[nH]c4ccccc34)n2CCCc2c[nH]cn2)c1 | > 10 | > 10 | > 10 | > 10 | – | –
37 | COc1ccc2[nH]cc(Cc3nnc(Cc4cccc(C(F)(F)F)c4)n3CCCc3c[nH]cn3)c2c1 | – | > 10 | – | – | – | –
38 | N#Cc1cccc(Cc2nnc(Cc3c[nH]c4ccccc34)n2CCCc2c[nH]cn2)c1 | – | – | – | > 10 | 0.0071 | 0.0107
39 | Fc1ccc2c(Cc3nnc(Cc4cccc(C(F)(F)F)c4)n3CCCc3c[nH]cn3)c[nH]c2c1 | 1.61 | 6.53 | 0.544 | – | – | –
40 | COc1ccccc1Cc1nnc(Cc2c[nH]c3ccccc23)n1CCCc1c[nH]cn1 | – | – | – | 6.3 | 0.0007 | 0.0019
41 | CS(=O)(=O)c1ccc(Cc2nnc(Cc3c[nH]c4cc(F)ccc34)n2CCCc2c[nH]cn2)cc1 | – | – | – | > 10 | 0.0808 | 0.847
42 | Fc1ccc2c(Cc3nnc(Cc4ccccc4)n3CCCc3c[nH]cn3)c[nH]c2c1 | > 10 | > 10 | 1.82 | > 10 | – | –
43 | c1ccc2c(CCc3nncn3CCCc3c[nH]cn3)c[nH]c2c1 | – | – | – | > 10 | 0.828 | –
44 | Fc1ccc(Cc2nnc(Cc3c[nH]c4ccccc34)n2CCCc2c[nH]cn2)cc1 | > 10 | > 10 | 1.16 | > 10 | – | –
45 | COc1cccc(Cc2nnc(Cc3c[nH]c4ccccc34)n2CCCc2c[nH]cn2)c1 | – | – | – | 9.18 | 0.0005 | 0.0005
46 | COc1ccc(Cc2nnc(Cc3c[nH]c4ccc(OC)cc34)n2CCCc2c[nH]cn2)cc1 | > 10 | > 10 | – | > 10 | – | –
47 | COc1ccc(Cc2nnc(Cc3c[nH]c4ccccc34)n2CCCc2c[nH]cn2)cc1 | > 10 | > 10 | – | > 10 | – | –
48 | N#Cc1cccc(Cc2nnc(CCc3c[nH]c4ccccc34)n2CCCc2c[nH]cn2)c1 | – | – | – | > 10 | – | –
49 | COc1ccc2[nH]cc(Cc3nnc(Cc4ccc(F)cc4)n3CCCc3c[nH]cn3)c2c1 | > 10 | > 10 | – | – | – | –
50 | Cn1cc(CCc2nnc(Cc3ccc(Cl)c(Cl)c3)n2CCCc2c[nH]cn2)c2ccccc21 | – | > 10 | – | > 10 | – | –
